Laboratory results from ChEMBL document CHEMBL2429772, “Selective arylsulfonamide inhibitors of ADAM-17: hit optimization and activity in ovarian cancer cell models” (J Med Chem, 2013).

Experiments:
[1] = target: Matrix metalloproteinase-9 (Homo sapiens, UniProt P14780); test: Inhibition of recombinant human MMP-9 using Mca-Lys-Pro-Leu-Gly-Leu-Dap(Dnp)-Ala-Arg-NH2 as substrate incubated for 4 hrs measured every 15 secs for 20 mins by fluorimetric assay
How it was run: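 Pro-MMP-9 was activated with 1 mM APMA for 1 h at 37 °C and used at 1.3 nM final. Inhibitor was incubated with enzyme for 4 h at 25 °C in Tris 50 mM pH 7.5, NaCl 150 mM, CaCl2 10 mM, 0.05% Brij-35, 1% DMSO. Substrate was at 2 µM final, ex 325/em 400 nm, in duplicate. IC50 was obtained from vi/vo = 1/(1+[I]/IC50).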

[2] = target: Matrix metalloproteinase-14 (Homo sapiens, UniProt P50281); test: Inhibition of recombinant human MMP-14 catalytic domain using Mca-Lys-Pro-Leu-Gly-Leu-Dap(Dnp)-Ala-Arg-NH2 as substrate incubated for 4 hrs measured every 15 secs for 20 mins by fluorimetric assay
How it was run: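 MMP-14 catalytic domain was used at 1.0 nM final with no activation step. It was incubated with inhibitor for 4 h at 25 °C in Tris 50 mM pH 7.5 buffer with NaCl 150 mM, CaCl2 10 mM, 0.05% Brij-35 and 1% DMSO. Substrate was at 2 µM final, ex 325/em 400 nm, duplicate wells. IC50 was fitted by vi/vo = 1/(1+[I]/IC50).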

[3] = target: 72 kDa type IV collagenase (Homo sapiens, UniProt P08253); test: Inhibition of recombinant human MMP-2 using Mca-Lys-Pro-Leu-Gly-Leu-Dap(Dnp)-Ala-Arg-NH2 as substrate incubated for 4 hrs measured every 15 secs for 20 mins by fluorimetric assay
How it was run: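 Pro-MMP-2 was activated with 2 mM APMA for 1 h at 37 °C and used at 0.56 nM final. It was preincubated with inhibitor for 4 h at 25 °C in Tris 50 mM pH 7.5 buffer containing NaCl, CaCl2, Brij-35 and 1% DMSO. Substrate was at 2 µM final, ex 325/em 400 nm, run in duplicate. IC50 was taken from initial-velocity ratios, vi/vo = 1/(1+[I]/IC50).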

Interstitial collagenase = target: T1, Interstitial collagenase (Homo sapiens, UniProt P03956); test: Inhibition of recombinant human MMP-1 using Mca-Lys-Pro-Leu-Gly-Leu-Dap(Dnp)-Ala-Arg-NH2 as substrate incubated for 4 hrs measured every 15 secs for 20 mins by fluorimetric assay
T1 sequence (P03956 whole entry): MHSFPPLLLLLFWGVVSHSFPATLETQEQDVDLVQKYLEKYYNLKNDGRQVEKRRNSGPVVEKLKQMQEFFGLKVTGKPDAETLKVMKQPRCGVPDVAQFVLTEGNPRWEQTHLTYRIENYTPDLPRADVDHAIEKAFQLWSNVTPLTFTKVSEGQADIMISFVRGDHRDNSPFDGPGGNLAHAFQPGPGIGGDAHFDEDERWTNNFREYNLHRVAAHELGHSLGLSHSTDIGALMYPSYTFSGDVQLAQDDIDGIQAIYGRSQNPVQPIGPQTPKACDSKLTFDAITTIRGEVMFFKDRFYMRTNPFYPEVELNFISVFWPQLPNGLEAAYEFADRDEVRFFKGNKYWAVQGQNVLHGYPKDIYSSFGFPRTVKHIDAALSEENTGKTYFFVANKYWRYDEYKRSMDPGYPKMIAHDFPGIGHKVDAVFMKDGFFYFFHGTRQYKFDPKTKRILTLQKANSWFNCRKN
How it was run: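 Pro-MMP-1 was activated with 2 mM APMA for 2 h at 37 °C. Enzyme (2.0 nM final) was incubated with inhibitor in Tris 50 mM pH 7.5, NaCl 150 mM, CaCl2 10 mM, 0.05% Brij-35, 1% DMSO for 4 h at 25 °C. Substrate was added at 2 µM final. Fluorescence (ex 325/em 400 nm) was read for initial rates, in duplicate. IC50 came from vi/vo = 1/(1+[I]/IC50).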

[4] = target: T2, Disintegrin and metalloproteinase domain-containing protein 17 (Homo sapiens, UniProt P78536); test: Inhibition of recombinant human ADAM-17 using Mca-Lys-Pro-Leu-Gly-Leu-Dap(Dnp)-Ala-Arg-NH2 as substrate incubated for 30 mins measured every 15 secs for 20 mins by fluorimetric assay
How it was run: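 Enzyme at 5 nM final was preincubated with inhibitor for 30 min at 37 °C in Tris 25 mM pH 9, ZnCl2 25 µM, 0.005% Brij-35. Substrate was at 2 µM final. Fluorescence increase (ex 325/em 400 nm) gave initial rates, in duplicate. IC50 was derived from vi/vo = 1/(1+[I]/IC50).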

[5] = target: T2, Disintegrin and metalloproteinase domain-containing protein 17; test: Inhibition of ADAM-17 in human SKOV3 cells transfected with luciferase gene assessed as inhibition of pervanadate-induced sALCAM release incubated for 30 mins prior to pervanadate induction measured after 90 mins by ELISA; assay type: cell-based, SK-OV-3
A2780 = test: Cytotoxicity against human A2780 cells assessed as cell viability at 0.01 to 10 uM after 24 to 72 hrs by MTT assay; assay type: cell-based; settings: a2780, 10 µM
[6] = Cytotoxicity against human A2774 cells assessed as cell viability at 0.01 to 10 uM after 24 to 72 hrs by MTT assay; assay type: cell-based; settings: a2774, 10 µM
SK-OV-3 = test: Cytotoxicity against human SKOV3 cells transfected with luciferase gene assessed as cell viability at 0.01 to 10 uM after 24 to 72 hrs by MTT assay; assay type: cell-based; settings: sk-ov-3, 10 µM
[7] = target: T2, Disintegrin and metalloproteinase domain-containing protein 17; test: Inhibition of ADAM-17 in human A2780 cells assessed as inhibition of EGF-induced sALCAM release incubated for 30 mins prior to EGF induction measured after 18 hrs by ELISA; assay type: cell-based
[8] = target: T2, Disintegrin and metalloproteinase domain-containing protein 17; test: Inhibition of ADAM-17 in human A2780 cells assessed as inhibition of pervanadate-induced sALCAM release incubated for 30 mins prior to pervanadate induction measured after 90 mins by ELISA; assay type: cell-based
[9] = target: T2, Disintegrin and metalloproteinase domain-containing protein 17; test: Inhibition of ADAM-17 in human SKOV3 cells transfected with luciferase gene assessed as inhibition of EGF-induced sALCAM release incubated for 30 mins prior to EGF induction measured after 18 hrs by ELISA; assay type: cell-based, SK-OV-3
[10] = target: T2, Disintegrin and metalloproteinase domain-containing protein 17; test: Inhibition of ADAM-17 in human A2774 cells assessed as inhibition of pervanadate-induced sALCAM release incubated for 30 mins prior to pervanadate induction measured after 90 mins by ELISA; assay type: cell-based
[11] = target: T2, Disintegrin and metalloproteinase domain-containing protein 17; test: Inhibition of ADAM-17 in human A2774 cells assessed as inhibition of EGF-induced sALCAM release incubated for 30 mins prior to EGF induction measured after 18 hrs by ELISA; assay type: cell-based
[12] = target: T3, Disintegrin and metalloproteinase domain-containing protein 10 (Homo sapiens, UniProt O14672); test: Inhibition of recombinant human ADAM-10 using Mca-Lys-Pro-Leu-Gly-Leu-Dap(Dnp)-Ala-Arg-NH2 as substrate incubated for 1 hr measured every 15 secs for 20 mins by fluorimetric assay
T3 sequence (O14672 whole entry): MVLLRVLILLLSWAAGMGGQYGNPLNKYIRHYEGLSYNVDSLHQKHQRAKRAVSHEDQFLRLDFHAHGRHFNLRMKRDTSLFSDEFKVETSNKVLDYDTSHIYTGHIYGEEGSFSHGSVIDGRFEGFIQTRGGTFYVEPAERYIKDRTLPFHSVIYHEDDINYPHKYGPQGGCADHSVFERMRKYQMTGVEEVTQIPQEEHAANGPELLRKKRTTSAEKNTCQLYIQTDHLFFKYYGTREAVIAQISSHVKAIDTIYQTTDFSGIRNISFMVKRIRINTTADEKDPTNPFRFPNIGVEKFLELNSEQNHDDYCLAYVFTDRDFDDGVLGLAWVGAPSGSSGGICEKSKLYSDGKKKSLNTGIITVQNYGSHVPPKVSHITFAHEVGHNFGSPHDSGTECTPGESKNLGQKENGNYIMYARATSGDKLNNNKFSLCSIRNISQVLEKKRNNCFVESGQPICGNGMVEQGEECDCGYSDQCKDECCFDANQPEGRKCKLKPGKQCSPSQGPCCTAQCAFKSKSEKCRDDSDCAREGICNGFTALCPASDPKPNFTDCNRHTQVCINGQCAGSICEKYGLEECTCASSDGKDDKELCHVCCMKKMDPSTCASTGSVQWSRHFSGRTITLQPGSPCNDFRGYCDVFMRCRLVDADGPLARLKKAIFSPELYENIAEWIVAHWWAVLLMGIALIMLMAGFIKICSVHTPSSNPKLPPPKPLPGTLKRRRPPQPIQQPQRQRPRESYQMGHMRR
How it was run: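 Enzyme at 20 nM final was preincubated with inhibitor for 1 h at 37 °C in pH 9 buffer (Tris 25 mM, ZnCl2 25 µM, 0.005% Brij-35). Substrate was at 10 µM final. Fluorescence (ex 325/em 400 nm) was followed for initial velocity, in duplicate. IC50 was calculated with vi/vo = 1/(1+[I]/IC50).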

Chain of Matrix metalloproteinase-9 (P14780 whole entry): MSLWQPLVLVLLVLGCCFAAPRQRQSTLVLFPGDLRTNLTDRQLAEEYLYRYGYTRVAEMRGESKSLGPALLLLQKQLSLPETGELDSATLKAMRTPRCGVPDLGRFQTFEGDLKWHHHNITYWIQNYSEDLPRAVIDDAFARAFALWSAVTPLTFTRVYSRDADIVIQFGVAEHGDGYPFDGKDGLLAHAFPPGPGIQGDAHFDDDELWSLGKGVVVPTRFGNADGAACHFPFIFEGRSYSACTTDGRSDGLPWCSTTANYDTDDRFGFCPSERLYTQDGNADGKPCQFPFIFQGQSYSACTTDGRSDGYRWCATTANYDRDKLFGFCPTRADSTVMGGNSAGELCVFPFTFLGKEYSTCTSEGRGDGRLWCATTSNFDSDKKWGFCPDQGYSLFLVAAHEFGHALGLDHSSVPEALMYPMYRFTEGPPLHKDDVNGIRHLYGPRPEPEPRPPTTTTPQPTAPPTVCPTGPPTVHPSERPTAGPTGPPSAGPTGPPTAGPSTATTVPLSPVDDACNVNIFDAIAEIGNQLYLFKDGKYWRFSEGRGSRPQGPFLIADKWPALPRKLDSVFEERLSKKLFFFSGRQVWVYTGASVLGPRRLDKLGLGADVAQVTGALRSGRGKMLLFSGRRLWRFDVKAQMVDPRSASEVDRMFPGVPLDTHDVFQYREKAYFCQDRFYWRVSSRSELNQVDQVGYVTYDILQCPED
Chain of 72 kDa type IV collagenase (P08253 whole entry): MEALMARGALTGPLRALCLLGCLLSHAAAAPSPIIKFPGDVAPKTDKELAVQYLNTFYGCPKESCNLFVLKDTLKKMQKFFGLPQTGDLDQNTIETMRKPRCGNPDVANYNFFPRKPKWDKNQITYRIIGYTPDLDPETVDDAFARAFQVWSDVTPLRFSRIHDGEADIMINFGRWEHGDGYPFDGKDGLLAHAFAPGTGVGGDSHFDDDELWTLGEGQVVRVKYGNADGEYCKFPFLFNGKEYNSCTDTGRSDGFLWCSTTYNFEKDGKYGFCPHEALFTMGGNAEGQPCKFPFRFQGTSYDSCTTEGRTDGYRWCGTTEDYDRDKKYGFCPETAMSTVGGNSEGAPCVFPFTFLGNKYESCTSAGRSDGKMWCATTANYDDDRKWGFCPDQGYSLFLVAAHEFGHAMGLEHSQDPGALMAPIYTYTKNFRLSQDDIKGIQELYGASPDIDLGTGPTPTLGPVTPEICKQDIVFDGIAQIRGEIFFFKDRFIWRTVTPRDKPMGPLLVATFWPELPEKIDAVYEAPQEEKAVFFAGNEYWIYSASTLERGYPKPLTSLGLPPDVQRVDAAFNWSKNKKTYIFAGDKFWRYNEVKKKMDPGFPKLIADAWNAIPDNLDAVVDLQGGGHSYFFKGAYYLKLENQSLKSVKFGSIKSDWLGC
T2 sequence (P78536 whole entry, the tested form may be a part): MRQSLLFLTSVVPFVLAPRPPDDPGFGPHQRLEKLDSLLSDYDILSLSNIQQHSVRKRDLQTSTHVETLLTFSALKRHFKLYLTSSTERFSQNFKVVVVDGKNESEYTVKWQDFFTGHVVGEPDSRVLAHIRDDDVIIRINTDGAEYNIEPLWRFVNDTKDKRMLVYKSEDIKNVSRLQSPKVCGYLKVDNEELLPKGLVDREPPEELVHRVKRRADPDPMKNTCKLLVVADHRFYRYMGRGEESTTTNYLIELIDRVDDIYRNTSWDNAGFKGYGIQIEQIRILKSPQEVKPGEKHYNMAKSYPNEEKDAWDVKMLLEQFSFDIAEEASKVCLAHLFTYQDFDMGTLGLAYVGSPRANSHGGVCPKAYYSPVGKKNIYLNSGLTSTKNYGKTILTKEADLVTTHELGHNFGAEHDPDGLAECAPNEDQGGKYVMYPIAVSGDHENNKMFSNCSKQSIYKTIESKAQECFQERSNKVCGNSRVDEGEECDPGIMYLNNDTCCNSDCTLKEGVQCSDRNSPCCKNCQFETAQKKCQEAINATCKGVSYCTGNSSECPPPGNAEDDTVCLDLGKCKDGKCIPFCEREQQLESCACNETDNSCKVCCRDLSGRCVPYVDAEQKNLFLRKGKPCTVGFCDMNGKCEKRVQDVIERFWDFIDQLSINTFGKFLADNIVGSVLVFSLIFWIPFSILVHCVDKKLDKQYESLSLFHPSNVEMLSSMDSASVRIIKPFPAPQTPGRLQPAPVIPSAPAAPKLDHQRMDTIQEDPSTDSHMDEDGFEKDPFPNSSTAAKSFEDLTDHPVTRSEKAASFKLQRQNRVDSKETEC

| SMILES | IC50 [1] [nM] | IC50 [2] [nM] | IC50 [3] [nM] | IC50 (Interstitial collagenase) [µM] | IC50 [4] [nM] | IC50 [5] [nM] | Activity (A2780) | Activity [6] | Activity (SK-OV-3) | IC50 [7] [nM] | IC50 [8] [nM] | IC50 [9] [µM] | IC50 [10] [nM] | IC50 [11] [nM] | IC50 [12] [µM] |
| --- | --- | --- | --- | --- | --- | --- | --- | --- | --- | --- | --- | --- | --- | --- | --- |
| O=C(CNS(=O)(=O)c1ccc(OCc2ccc(F)cc2)cc1)NO | 42 | 590 | 3 | 32 | 145 | – | – | – | – | – | – | – | – | – | – |
| O=C(CNS(=O)(=O)c1ccc(OCc2cccc3cccnc23)cc1)NO | 29000 | 120000 | 670 | 620 | 650 | – | – | – | – | – | – | – | – | – | – |
| CC#CCOc1ccc(S(=O)(=O)N[C@H](CCNC(=O)OCc2ccccc2)C(=O)NO)cc1 | – | – | – | – | – | 14 | Non-toxic | Non-toxic | Non-toxic | 1440 | < 10 | 0.966 | 26 | – | – |
| NC(=O)NCCC[C@@H](NS(=O)(=O)c1ccc(OCc2cc(Br)cc(Br)c2)cc1)C(=O)NO | – | – | – | > 500 | – | 58 | Non-toxic | Non-toxic | Non-toxic | 845 | < 10 | 4.27 | 45 | 651 | – |
| O=C(O)CNS(=O)(=O)c1ccc(OCc2cc(Br)cc(Br)c2)cc1 | – | – | 125000 | – | > 50000 | – | – | – | – | – | – | – | – | – | – |
| COc1ccc(-c2cc(Br)cc(COc3ccc(S(=O)(=O)NCC(=O)NO)cc3)c2)cc1 | – | 170000 | 3800 | > 200 | 320 | – | – | – | – | – | – | – | – | – | – |
| O=C(CNS(=O)(=O)c1ccc(OCc2cc(F)cc(F)c2)cc1)NO | 330 | 890 | 18 | 181 | 82 | – | – | – | – | – | – | – | – | – | – |
| O=C(CNS(=O)(=O)c1ccc(OCc2ccc(OC(F)(F)F)cc2)cc1)NO | 37 | 7200 | 7.5 | 74 | 200 | – | – | – | – | – | – | – | – | – | – |
| O=C(CNS(=O)(=O)c1ccc(OCc2ccc(-c3ccccc3)cc2)cc1)NO | 690 | 72000 | 48 | > 500 | 640 | – | – | – | – | – | – | – | – | – | – |
| CC#CCOc1ccc(S(=O)(=O)NCC(=O)NO)cc1 | 890 | 2900 | 110 | 28 | 17 | – | – | – | – | – | – | – | – | – | – |
| O=C(CNS(=O)(=O)c1ccc(OCc2cccc(OC(F)(F)F)c2)cc1)NO | 76 | 2900 | 20 | > 500 | 280 | – | – | – | – | – | – | – | – | – | – |
| O=C(CNS(=O)(=O)c1ccc(OCc2cc(Br)cc(-c3cccnc3)c2)cc1)NO | – | 21400 | 1050 | > 500 | 500 | – | – | – | – | – | – | – | – | – | – |
| O=C(CNS(=O)(=O)c1ccc(OCc2cccc(-c3ccccc3)c2)cc1)NO | 920 | 1700 | 41 | 100 | 76 | – | – | – | – | – | – | – | – | – | – |
| O=C(CNS(=O)(=O)c1ccc(OCc2ccccc2)cc1)NO | 96 | – | – | – | 590 | – | – | – | – | – | – | – | – | – | – |
| CN(CC(=O)NO)S(=O)(=O)c1ccc(OCc2cc(Br)cc(Br)c2)cc1 | – | 123000 | 1870 | > 200 | 160 | – | – | – | – | – | – | – | – | – | – |
| O=C(CNS(=O)(=O)c1ccc(OCc2cccc(F)c2)cc1)NO | 110 | 940 | 7.8 | 61 | 71 | – | – | – | – | – | – | – | – | – | – |
| O=C(CNS(=O)(=O)c1ccc(OCc2cc(Br)cc(Br)c2)cc1)NO | 51000 | 113000 | 1750 | > 500 | 105 | 5300 | Non-toxic | Non-toxic | Non-toxic | > 10000 | 840 | > 10 | > 10000 | > 10000 | 39 |
| O=C(CNS(=O)(=O)c1ccc(OCc2cccc(Br)c2)cc1)NO | 60 | 1600 | 15 | > 500 | 104 | – | – | – | – | – | – | – | – | – | – |
| O=C(CNS(=O)(=O)c1ccc(OCc2ccc(Br)cc2)cc1)NO | 1.4 | 630 | 1.2 | 120 | 16 | – | – | – | – | – | – | – | – | – | – |
